Here are results for 1 compound from ChEMBL document CHEMBL4371052, “Diarylcarbonates are a new class of deubiquitinating enzyme inhibitor” (Bioorg Med Chem Lett, 2019).

Usually Km stands for the concentration of substrate that gives half-maximal velocity.

Activity calls are given as the source filed them. The rule behind the calls is not given here.

In data set [1] the target is T1, Ubiquitin carboxyl-terminal hydrolase 8 (Homo sapiens) (UniProt P40818).
T1 sequence (whole entry): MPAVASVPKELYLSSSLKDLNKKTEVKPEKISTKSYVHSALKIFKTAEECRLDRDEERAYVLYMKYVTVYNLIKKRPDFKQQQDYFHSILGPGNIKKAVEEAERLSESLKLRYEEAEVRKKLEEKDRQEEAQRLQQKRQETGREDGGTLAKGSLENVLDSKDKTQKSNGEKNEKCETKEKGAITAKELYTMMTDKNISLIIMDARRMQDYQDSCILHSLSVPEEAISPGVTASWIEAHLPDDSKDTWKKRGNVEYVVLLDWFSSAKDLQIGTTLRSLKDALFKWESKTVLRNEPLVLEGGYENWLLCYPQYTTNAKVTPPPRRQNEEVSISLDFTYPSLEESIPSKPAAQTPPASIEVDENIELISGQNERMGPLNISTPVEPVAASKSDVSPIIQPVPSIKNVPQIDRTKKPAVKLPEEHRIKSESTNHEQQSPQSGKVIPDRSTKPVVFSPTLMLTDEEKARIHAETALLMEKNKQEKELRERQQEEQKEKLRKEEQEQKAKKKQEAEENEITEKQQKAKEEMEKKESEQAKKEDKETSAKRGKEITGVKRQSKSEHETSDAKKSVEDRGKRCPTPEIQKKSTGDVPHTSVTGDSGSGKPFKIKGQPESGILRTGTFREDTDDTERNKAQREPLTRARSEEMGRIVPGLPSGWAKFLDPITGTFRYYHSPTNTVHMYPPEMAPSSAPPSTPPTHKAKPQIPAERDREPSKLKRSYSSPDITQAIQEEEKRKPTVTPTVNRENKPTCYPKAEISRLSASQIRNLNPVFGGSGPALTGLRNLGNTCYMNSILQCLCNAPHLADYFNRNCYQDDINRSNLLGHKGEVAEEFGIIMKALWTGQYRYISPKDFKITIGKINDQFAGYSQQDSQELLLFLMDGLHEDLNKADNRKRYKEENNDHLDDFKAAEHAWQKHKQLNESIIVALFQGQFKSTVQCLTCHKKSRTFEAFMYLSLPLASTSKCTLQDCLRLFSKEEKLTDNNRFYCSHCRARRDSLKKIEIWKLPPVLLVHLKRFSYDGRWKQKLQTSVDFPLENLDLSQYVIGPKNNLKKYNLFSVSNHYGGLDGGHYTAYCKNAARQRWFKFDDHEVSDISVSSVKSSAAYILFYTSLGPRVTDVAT
Briefly: Inhibition of USP8 in HEK293T cell lysates at 25 uM using HA-tagged vinyl-sulfone as substrate measured after 2 to 30 mins by Western blot analysis. It is filed as subcellular. Particulars: Lysate. The procedure, abridged: (§1)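 HEK 293T lysate (1.5 mg/ml) given compound (25 μM) or DMSO at the same time as HA-Ub-VS (1.5 μM). Aliquots withdrawn over time were run on SDS-PAGE and immunoblotted for HA.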
On the technique in general: A western blot detects proteins with antibodies after separation by electrophoresis.

The target of data set [2] is Ubiquitin carboxyl-terminal hydrolase 7 (Homo sapiens) (UniProt Q93009). Briefly: Inhibition of recombinant His6-tagged USP7 catalytic domain (unknown origin) assessed as association constant using Ub-AMC as substrate by fluorescence assay.
Ubiquitin carboxyl-terminal hydrolase 7 (Homo sapiens), sequence (Q93009 whole entry, looked up, the tested form may be a part): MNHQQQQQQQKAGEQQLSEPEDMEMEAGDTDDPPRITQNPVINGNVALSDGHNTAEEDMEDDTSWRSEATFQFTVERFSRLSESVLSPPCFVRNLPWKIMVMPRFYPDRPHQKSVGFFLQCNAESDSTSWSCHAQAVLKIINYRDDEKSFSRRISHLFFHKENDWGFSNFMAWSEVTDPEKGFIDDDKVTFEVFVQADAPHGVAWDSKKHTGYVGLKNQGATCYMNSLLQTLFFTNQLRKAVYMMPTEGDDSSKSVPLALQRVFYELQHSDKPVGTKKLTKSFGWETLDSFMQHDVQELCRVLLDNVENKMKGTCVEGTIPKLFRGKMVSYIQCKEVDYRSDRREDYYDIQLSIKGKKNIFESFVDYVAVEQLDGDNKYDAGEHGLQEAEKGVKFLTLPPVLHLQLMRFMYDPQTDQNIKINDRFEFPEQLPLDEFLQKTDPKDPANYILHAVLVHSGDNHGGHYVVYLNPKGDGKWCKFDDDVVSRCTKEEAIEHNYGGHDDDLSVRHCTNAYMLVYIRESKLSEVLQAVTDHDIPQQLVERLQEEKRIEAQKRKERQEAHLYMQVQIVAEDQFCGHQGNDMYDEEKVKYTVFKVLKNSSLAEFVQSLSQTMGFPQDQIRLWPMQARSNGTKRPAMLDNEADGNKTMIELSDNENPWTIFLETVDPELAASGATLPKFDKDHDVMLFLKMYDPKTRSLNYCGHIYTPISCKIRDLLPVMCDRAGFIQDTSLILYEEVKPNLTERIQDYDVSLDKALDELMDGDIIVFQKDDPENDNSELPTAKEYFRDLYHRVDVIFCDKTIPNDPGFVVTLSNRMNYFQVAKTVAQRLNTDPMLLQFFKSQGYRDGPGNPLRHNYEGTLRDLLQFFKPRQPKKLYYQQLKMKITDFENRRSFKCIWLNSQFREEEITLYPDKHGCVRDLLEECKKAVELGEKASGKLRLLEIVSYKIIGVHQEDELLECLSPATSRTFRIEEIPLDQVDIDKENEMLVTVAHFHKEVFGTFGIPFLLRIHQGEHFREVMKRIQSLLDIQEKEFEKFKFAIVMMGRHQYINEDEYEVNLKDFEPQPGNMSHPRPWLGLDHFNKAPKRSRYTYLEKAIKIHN
For data set [3] the target is unchanged. Briefly: Inhibition of recombinant His6-tagged USP7 catalytic domain (unknown origin) using Ub-AMC as substrate by fluorescence assay. Conditions: TDE = time-dependent effect.
For data set [4], the target named is Ubiquitin carboxyl-terminal hydrolase 9X (Homo sapiens) (UniProt Q93008). Briefly: Inhibition of USP9x in HEK293T cell lysates at 25 uM using HA-tagged vinyl-sulfone as substrate measured after 2 to 30 mins by Western blot analysis. It is filed as subcellular. Conditions: Lysate. The essentials: as §1
Ubiquitin carboxyl-terminal hydrolase 9X (Homo sapiens), sequence (Q93008 whole entry): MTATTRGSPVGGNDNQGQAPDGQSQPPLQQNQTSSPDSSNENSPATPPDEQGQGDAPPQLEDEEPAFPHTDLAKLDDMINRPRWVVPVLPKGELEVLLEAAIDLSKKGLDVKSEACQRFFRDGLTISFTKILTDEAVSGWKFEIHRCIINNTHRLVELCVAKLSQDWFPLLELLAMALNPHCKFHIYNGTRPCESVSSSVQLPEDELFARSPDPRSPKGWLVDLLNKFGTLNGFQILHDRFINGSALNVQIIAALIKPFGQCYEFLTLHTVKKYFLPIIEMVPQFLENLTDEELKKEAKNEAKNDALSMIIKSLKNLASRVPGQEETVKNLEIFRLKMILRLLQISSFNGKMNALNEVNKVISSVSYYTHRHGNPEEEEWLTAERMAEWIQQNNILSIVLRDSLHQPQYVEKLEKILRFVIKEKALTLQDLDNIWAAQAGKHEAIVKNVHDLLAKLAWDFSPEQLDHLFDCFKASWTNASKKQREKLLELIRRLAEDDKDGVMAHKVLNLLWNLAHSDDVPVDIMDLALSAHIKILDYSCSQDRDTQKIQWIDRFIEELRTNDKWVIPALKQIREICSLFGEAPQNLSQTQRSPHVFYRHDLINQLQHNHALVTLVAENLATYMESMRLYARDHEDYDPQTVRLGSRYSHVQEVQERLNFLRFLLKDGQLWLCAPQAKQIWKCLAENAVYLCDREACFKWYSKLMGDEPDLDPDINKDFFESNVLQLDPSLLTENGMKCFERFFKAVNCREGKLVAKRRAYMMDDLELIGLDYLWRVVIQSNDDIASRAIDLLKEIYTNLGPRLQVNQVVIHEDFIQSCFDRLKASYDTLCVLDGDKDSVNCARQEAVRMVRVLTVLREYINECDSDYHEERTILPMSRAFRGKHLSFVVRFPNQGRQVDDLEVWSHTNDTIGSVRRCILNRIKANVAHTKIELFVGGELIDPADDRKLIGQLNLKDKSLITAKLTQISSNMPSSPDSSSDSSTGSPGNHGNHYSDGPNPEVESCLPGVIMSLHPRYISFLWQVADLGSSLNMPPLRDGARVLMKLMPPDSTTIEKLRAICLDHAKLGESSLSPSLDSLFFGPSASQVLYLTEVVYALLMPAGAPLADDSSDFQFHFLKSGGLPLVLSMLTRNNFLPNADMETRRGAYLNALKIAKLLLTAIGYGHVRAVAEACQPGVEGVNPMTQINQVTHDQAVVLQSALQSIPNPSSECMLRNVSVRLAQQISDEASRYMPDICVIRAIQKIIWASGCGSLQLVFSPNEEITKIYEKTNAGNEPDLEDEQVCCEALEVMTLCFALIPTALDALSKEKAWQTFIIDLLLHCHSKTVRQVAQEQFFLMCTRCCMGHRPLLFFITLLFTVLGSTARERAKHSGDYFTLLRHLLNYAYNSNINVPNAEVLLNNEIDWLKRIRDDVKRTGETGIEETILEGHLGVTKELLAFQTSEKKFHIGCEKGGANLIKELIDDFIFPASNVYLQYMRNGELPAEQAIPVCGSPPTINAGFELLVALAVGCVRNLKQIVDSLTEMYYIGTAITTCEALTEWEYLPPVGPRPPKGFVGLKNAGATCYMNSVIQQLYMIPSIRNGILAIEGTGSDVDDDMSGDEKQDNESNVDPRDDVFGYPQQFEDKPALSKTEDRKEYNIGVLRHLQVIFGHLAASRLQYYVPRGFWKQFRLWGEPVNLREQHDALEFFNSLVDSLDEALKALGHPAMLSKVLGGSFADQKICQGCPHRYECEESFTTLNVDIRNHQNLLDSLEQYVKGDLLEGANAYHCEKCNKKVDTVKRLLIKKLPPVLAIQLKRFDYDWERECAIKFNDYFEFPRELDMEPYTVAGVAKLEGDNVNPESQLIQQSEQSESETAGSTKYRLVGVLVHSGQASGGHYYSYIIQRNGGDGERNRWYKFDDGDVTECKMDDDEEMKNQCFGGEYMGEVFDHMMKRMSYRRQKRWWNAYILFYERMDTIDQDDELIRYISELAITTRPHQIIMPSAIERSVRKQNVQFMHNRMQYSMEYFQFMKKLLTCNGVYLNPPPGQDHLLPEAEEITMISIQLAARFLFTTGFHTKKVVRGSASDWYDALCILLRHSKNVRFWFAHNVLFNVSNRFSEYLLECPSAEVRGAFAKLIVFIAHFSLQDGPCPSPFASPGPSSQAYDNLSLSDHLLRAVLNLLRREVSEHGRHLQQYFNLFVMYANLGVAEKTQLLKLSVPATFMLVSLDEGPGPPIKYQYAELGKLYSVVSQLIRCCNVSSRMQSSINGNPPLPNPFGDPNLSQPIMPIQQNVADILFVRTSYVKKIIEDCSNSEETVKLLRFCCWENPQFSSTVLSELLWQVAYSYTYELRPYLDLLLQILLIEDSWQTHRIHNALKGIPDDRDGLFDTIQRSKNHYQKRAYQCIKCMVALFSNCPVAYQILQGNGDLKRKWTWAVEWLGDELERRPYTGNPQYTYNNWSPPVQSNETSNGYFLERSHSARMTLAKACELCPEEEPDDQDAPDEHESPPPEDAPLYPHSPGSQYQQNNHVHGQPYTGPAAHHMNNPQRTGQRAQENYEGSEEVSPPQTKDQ
Data set [5] addresses T2, Ubiquitin carboxyl-terminal hydrolase 19 (Homo sapiens) (UniProt O94966).
T2 sequence (whole entry): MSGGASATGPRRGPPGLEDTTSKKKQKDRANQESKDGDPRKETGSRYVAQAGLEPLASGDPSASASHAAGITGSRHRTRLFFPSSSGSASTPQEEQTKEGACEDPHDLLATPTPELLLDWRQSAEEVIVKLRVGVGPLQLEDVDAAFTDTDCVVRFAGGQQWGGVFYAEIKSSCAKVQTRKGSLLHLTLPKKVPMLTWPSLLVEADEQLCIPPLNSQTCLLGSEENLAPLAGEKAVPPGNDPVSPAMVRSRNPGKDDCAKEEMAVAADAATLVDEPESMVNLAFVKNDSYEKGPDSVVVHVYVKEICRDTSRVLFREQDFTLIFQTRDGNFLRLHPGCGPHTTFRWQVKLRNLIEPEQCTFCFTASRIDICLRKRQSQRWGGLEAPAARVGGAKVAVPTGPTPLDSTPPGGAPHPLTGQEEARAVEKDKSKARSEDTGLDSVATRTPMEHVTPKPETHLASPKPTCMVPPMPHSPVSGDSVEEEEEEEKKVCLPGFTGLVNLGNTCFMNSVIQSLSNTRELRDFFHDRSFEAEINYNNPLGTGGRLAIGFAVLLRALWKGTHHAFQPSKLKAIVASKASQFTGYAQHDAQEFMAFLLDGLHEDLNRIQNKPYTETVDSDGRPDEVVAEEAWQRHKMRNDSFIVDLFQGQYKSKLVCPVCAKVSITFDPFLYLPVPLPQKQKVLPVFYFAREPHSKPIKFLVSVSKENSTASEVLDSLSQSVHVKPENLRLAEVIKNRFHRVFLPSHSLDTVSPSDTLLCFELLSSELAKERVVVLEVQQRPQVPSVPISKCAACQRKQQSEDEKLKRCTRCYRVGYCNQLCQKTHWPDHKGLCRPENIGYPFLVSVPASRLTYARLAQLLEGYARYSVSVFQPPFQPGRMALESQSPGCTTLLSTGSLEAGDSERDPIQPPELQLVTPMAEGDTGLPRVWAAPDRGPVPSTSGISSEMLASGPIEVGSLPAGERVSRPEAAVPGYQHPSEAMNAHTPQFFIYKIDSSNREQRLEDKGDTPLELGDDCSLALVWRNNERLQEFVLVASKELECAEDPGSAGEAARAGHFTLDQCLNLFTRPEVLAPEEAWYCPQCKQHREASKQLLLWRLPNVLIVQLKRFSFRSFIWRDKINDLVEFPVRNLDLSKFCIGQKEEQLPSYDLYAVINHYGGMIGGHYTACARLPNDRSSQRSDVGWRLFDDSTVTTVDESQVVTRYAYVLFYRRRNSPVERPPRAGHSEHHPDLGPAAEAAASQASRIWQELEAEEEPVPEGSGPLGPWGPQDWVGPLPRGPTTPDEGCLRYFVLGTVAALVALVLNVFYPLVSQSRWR
Briefly: Inhibition of USP19 in HEK293T cell lysates at 25 uM using HA-tagged vinyl-sulfone as substrate preincubated for 19 to 60 mins followed by substrate addition and measured after 19 to 25 mins by Western blot analysis. The format is subcellular. Conditions: Lysate.

The target of data set [6] is Chymotrypsin (Homo sapiens, UniProt Q99895+P17538+P40313+Q6GPI1). Briefly: (§2) Substrate activity at chymotrypsin (unknown origin) by Michaelis-Menten plot analysis. The format is ADME, protein assay. The essentials: (§3)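 Diarylcarbonate hydrolysis by chymotrypsin or trypsin measured across substrate concentrations; velocity versus substrate concentration fit for Km and kcat.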

In data set [7] the target is chymotrypsin (Homo sapiens, UniProt P17538+P40313+Q6GPI1+Q99895). Described as §2. It is filed as ADME, protein assay. Conditions: chymotrypsin (isolated enzyme, unknown origin). The procedure, abridged:
as §3

For the compound `NCc1ccc(OC(=O)Oc2ccc3ccccc3c2)cc1`, the inhibition result in data set [1] and in data set [4] was “inactive” throughout. In data set [2], the K came out at 9 M⁻¹ s⁻¹. In addition, the inhibition result in data set [3] is “Tde”. Moreover, the inhibition entry in data set [5] is “Active”. The compound further showed a Kcat on Chymotrypsin [6] of 0.03 s⁻¹. In addition, the Km at chymotrypsin [7] stood at 1 µM.
